Assay outcomes (PubChem BioAssay)
The sample as a whole holds a higher share of hits than the screen did.
CHOP inhibitor: blocks CHOP induction under ER stress; inhibition, % at 10 µM; AID 2732; actives 3.8% (n = 220,000); CHO-K1 CHOP-promoter luciferase, tunicamycin-induced, 15-18 h;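 active means compounds that reduced the stress-induced luciferase reporter signal by more than about 70% of percent inhibition, limit read from the data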;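 further: 0% = tunicamycin plus vehicle and 100% = wells without tunicamycin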
UPR XBP1 act: activators of adaptive arm of unfolded protein response (XBP1) | CHO-XBP1 luciferase reporter, IRE1-XBP1 UPR activation, luminescence; percent of tunicamycin response, DMSO as zero | activation, % at 20 µM | actives 0.33% (n = 330,000) | AID 463104;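 active means versus positive control, 20 µM dose yields 30% or more activation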;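 further: 100% = tunicamycin at 10 µg/mL and 0% = DMSO only wells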
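Material: CHO cell line with stable XBP1 luciferase reporter; schedule: 16-18 h cell attachment at 37 °C, then 6 h compound exposure; signal: glow luminescence from Steady-Glo reagent; medium: serum-containing F12 medium, 10% FBS; benchmarks: tunicamycin 10 µg/mL and vehicle-only wells; read-out: percent activation relative to tunicamycin reference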
Cardio protect: myocardial damage modulation in H9c2 cells | H9c2 cardiomyocytes, H2O2 injury protection, ATPLite, 2 h | protection from H2O2 cell death, % at 20 µM | actives 0.63% (n = 360,000);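 active means compounds giving at least 50% protection of heart cells from peroxide-induced death in the single-dose screen, raw or plate-pattern-corrected value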;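 further: 0% = DMSO wells with peroxide and 100% = DMSO wells without peroxide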
UPR CHOP act: activators of apoptotic arm of unfolded protein response (CHOP); CHO-CHOP luciferase reporter, UPR activation, luminescence; percent of tunicamycin response over DMSO baseline; activation, % at 10 µM; actives 0.34% (n = 330,000);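 active means at 10 µM dose, activation of 40% or more, normalized to positive control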;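 further: 100% = tunicamycin at 10 µg/mL and 0% = DMSO alone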
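measured by = luciferase luminescence | assay system = CHO-CHOP cells, stable luciferase reporter of PERK-eIF2a-CHOP signalling | amount = 500 reporter cells seeded per well | timing = 6 h compound exposure at 37 °C after overnight seeding | controls = positive tunicamycin 10 µg/mL, negative DMSO alone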
iPSC survival up: hiPSC single-cell survival enhancement; ATPlite luminescence; 100% = ROCK inhibitor wells, 0% = DMSO; survival enhancement, % at 20 µM; actives 0.044% (n = 360,000); AID 602274; in the data active means survival enhancement above about 18%;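 further: cells exposed to compounds for 16 hours before the ATP read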
CHOP confirm: confirmation of CHOP induction inhibitors | actives 45% (n = 2,100) | inhibition, % at 10 µM | shares compounds with CHOP inhibitor | AID 504437 | CHO-CHOP promoter luciferase reporter, tunicamycin-induced, luminescence;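 active means mean of three repeat readings of reporter signal inhibition above a set limit, cut at about 70% in these data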;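 further: 0% = tunicamycin plus vehicle and 100% = wells lacking tunicamycin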
* marks the source's active call; other numbers are inactive results.

What do the screens show for `O=C1CC(c2ccccc2Br)c2cc3c(cc2N1)CCC3` (stereo not given)?
CHOP inhibitor: 101*; UPR XBP1 act: -1; UPR CHOP act: -1; CHOP confirm: 41

What do the screens show for `COc1cccc(/C=N/NC(N)=S)c1OCc1cccc(Cl)c1`?
CHOP inhibitor: 35; UPR XBP1 act: 1; Cardio protect: 4; UPR CHOP act: 0; iPSC survival up: -2

Results for Cc1ccccc1NC(=O)C(=Cc1ccc(C(=O)O)cc1)C(=O)Nc1ccccc1C ?
CHOP inhibitor: 103*; Cardio protect: -6; iPSC survival up: -1; CHOP confirm: -22

Results for CCC(=O)N1CCCC1(C)C(=O)Nc1cc(OC)ccc1OC (stereo not given) ?
Cardio protect: -4; iPSC survival up: 3

How did C=CCNC(=S)NNc1nc2c(c(=O)[nH]1)C1(CCCC1)Cc1ccccc1-2 do in these assays?
CHOP inhibitor: 32; UPR XBP1 act: 2; Cardio protect: -8; UPR CHOP act: 0; iPSC survival up: -2

What do the screens show for `Cc1nc2ccc(Br)cn2c(=O)c1Cl`?
CHOP inhibitor: 37; UPR XBP1 act: 1; Cardio protect: 10; UPR CHOP act: -1; iPSC survival up: 5

What do the screens show for `O=C(Nc1ccccc1)Nc1nnc([C@H]2C[C@H](O)[C@@H](CO)O2)s1`?
Cardio protect: 2; iPSC survival up: 0

How did CCCCNC(=O)c1nc(C2CCN(S(=O)(=O)c3ccccc3C(F)(F)F)CC2)oc1-c1ccccc1 do in these assays?
Cardio protect: 4; iPSC survival up: 1

What do the screens show for `CCOC(=O)c1c(C)[nH]c(C(=O)N/N=C/c2cccc(OC)c2)c1C`?
CHOP inhibitor: -5; UPR XBP1 act: 1; Cardio protect: 9; UPR CHOP act: 1; iPSC survival up: 2

How did COc1cccc(C#CC2=CC(=O)CC(C)(C)C2)c1 do in these assays?
Cardio protect: -12; iPSC survival up: -3

How did CCCCn1nnnc1C(c1cc2ccccc2o1)N(CCC#N)Cc1ccccc1 (stereo not given) do in these assays?
iPSC survival up: -1

What do the screens show for `CC(N)C(=O)NC(C(=O)NC(C)C(=O)Nc1cccc2ccccc12)C(C)C` (stereo not given)?
Cardio protect: -30; iPSC survival up: -2

How did CCOC(=O)C1=CCN(S(=O)(=O)c2ccc(C)cc2)C1c1ccc(CC)cc1 (stereo not given) do in these assays?
Cardio protect: -6; iPSC survival up: 3

How did Cc1cccc(S(=O)(=O)NC(=O)C2(C)CCN2C(=O)c2c(C)noc2C)c1 (stereo not given) do in these assays?
Cardio protect: 5; iPSC survival up: 4

Results for COC(=O)c1ccc(N2CCN(C(=O)C3CC3)CC2)c([N+](=O)[O-])c1 ?
UPR XBP1 act: 5; Cardio protect: -4; UPR CHOP act: 1; iPSC survival up: 0

How did O=C(Nc1cccc2cccnc12)c1csc(COCCO)n1 do in these assays?
Cardio protect: 21; iPSC survival up: 1

How did CCc1ccc(/C=C2\SC(=S)N(CCCC(=O)Nc3ccccn3)C2=O)cc1 do in these assays?
CHOP inhibitor: 102*; UPR XBP1 act: -9; Cardio protect: -25; UPR CHOP act: -10; iPSC survival up: -3; CHOP confirm: 126*

What do the screens show for `COc1cc(C(=O)ON=C2C(C)=CC(=O)C=C2C)cc(OC)c1OC`?
CHOP inhibitor: 110*; UPR XBP1 act: -3; Cardio protect: 2; UPR CHOP act: 25; iPSC survival up: 0; CHOP confirm: -112

Results for CCCc1cc(C(=O)Cc2ccc(F)cc2)c(O)cc1O ?
CHOP inhibitor: 100*; UPR XBP1 act: 1; Cardio protect: -33; UPR CHOP act: -1; iPSC survival up: 1; CHOP confirm: 122*

What do the screens show for `CCOc1ccc(C2C=C(c3ccc(C)cc3)Nc3nnnn32)cc1` (stereo not given)?
CHOP inhibitor: 107*; UPR XBP1 act: 6; Cardio protect: -6; UPR CHOP act: 12; iPSC survival up: 6; CHOP confirm: 77*

What do the screens show for `Cc1n[nH]c(C)c1S(=O)(=O)N(CC(=O)N1CCc2ccccc21)c1ccc(C(C)C)cc1`?
CHOP inhibitor: 96*; UPR XBP1 act: -2; Cardio protect: -6; UPR CHOP act: 2; iPSC survival up: 1; CHOP confirm: 36

What do the screens show for `COC(=O)c1ccccc1NC(=O)c1nc(S(=O)(=O)Cc2ccccc2)ncc1Cl`?
UPR XBP1 act: -10; Cardio protect: -17; UPR CHOP act: -11; iPSC survival up: 11

Results for COC(=O)c1ccc(-c2sc3nc(N4CCOCC4)c4c(c3c2N)CC(C)(C)OC4)o1 ?
CHOP inhibitor: 102*; UPR XBP1 act: -2; Cardio protect: -9; UPR CHOP act: -1; iPSC survival up: -5; CHOP confirm: -146

Results for O=c1c2cc(Br)ccc2nc(-c2cccc(C(F)(F)F)c2)n1O ?
CHOP inhibitor: 99*; UPR XBP1 act: -1; Cardio protect: 20; UPR CHOP act: 0; iPSC survival up: 1; CHOP confirm: -14

Results for O=C(OCn1ncc(Cl)c(Cl)c1=O)c1cccc(C(F)(F)F)c1 ?
CHOP inhibitor: 107*; UPR XBP1 act: -7; Cardio protect: -16; UPR CHOP act: -11; iPSC survival up: 75*; CHOP confirm: 120*

How did Cc1cc(C)cc(OC2CCCCC2NS(=O)(=O)c2ccccc2)c1 (stereo not given) do in these assays?
CHOP inhibitor: 99*; UPR XBP1 act: 0; Cardio protect: -7; UPR CHOP act: -1; iPSC survival up: 2; CHOP confirm: 70*

Results for N#C/C(=C\Nc1ccc2c(c1)OCCO2)c1nc(-c2ccccc2)cs1 ?
CHOP inhibitor: -17; UPR XBP1 act: 6; Cardio protect: -10; UPR CHOP act: 0; iPSC survival up: 6

How did CCOC(=O)Nc1nc2ccc(Cn3cccc3)cc2[nH]1 do in these assays?
Cardio protect: -8; iPSC survival up: -2

Results for CN1CCN(c2ccc(-c3ccc4ccccc4n3)cc2)CC1 ?
CHOP inhibitor: 102*; Cardio protect: -37; iPSC survival up: -1; CHOP confirm: 120*

How did Cc1ccc(NC(=O)CCC(=O)NN=Cc2ccc(C)o2)c(C)c1 do in these assays?
Cardio protect: 0; iPSC survival up: -2
